ChEMBL document CHEMBL4680078, “Inhibitors of the Cysteine Synthase CysM with Antibacterial Potency against Dormant Mycobacterium tuberculosis” (J Med Chem, 2016)
Activity calls are given as the source filed them. The calls are words filed in the database; no cut-off is given here.

How the values were obtained:
[1] = system: Mycobacterium tuberculosis; test: Antimycobacterial activity against Mycobacterium tuberculosis H37Rv grown under nutrient starvation condition assessed as reduction in nonreplicating cells count incubated for 7 days at 10 ug/ml; type: functional; settings: for Activity: dose 10.0 µg/ml, time 7.0 day; for log(activity): dose 10 µg/ml, time 7 day
HepG2 = test: Cytotoxicity in human HepG2 cells assessed as reduction in cell viability at 10 uM incubated for 72 hrs by Cell-titer-Glo assay; type: cell-based; settings: hepg2, 72 h
[2] = system: Mycobacterium tuberculosis; test: Inhibition of Mycobacterium tuberculosis CysM expressed in Escherichia coli strain BL21 (DE3) assessed as reduction in amino-acrylate intermediate formation by measuring residual enzyme activity at 100 uM incubated for 5 mins in presence of OPS by spectrophotometry
Outline: (§1)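 Orthogonal activity assay with recombinant CysM, following formation of the α-aminoacrylate intermediate in the first half-reaction with OPS. Apparent first-order rate constants (kobs) determined. Only residual activities below 20% are reliably quantified; >20% remaining activity is reported as a limit.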

SH-SY5Y = test: Cytotoxicity in human SH-SY5Y cells assessed as reduction in cell viability at 10 uM incubated for 72 hrs by Cell-titer-Glo assay; type: cell-based
J774.A1 = test: Cytotoxicity in mouse J774.A1 cells assessed as reduction in cell viability at 10 uM incubated for 72 hrs by Cell-titer-Glo assay; type: cell-based; settings: j774.a1, 72 h
[3] = Binding affinity to Mycobacterium tuberculosis CysM by ITC analysis
[4] = system: Mycobacterium tuberculosis; test: Inhibition of Mycobacterium tuberculosis CysM expressed in Escherichia coli strain BL21 (DE3) assessed as apparent first-order rate constant for the formation of the alpha-aminoacrylate intermediate at 100 uM incubated for 5 mins in presence of OPS by spectrophotometry; outline: as §1
[5] = system: Mycobacterium tuberculosis; test: Antimycobacterial activity against Mycobacterium tuberculosis H37Rv assessed as inhibition of microbial growth incubated for 5 days by alamar blue assay; type: functional; settings: 120 h, time 5 day
THP-1 = test: Cytotoxicity in human THP-1 cells assessed as reduction in cell viability at 10 uM incubated for 72 hrs by Cell-titer-Glo assay; type: cell-based; settings: thp-1, 72 h
[6] = Binding affinity to Mycobacterium tuberculosis CysM expressed in Escherichia coli strain BL21 (DE3) incubated for 5 mins by PLP fluorescence-based screening assay
Outline: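 Binding measured by the rise in fluorescence emission of the enzyme-bound PLP cofactor on ligand binding, using recombinant CysM at 2 µM. Kd obtained by fitting the ligand concentration dependence to a 1:1 binding-site model. Affinities approaching sub-µM are limited by protein concentration.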

[7] = system: Mycobacterium tuberculosis; test: Bactericidal activity against Mycobacterium tuberculosis H37Rv grown under nutrient starvation condition assessed as reduction in nonreplicating cells count incubated for 7 days at 10 ug/ml in presence of 0.2 mM cysteine; type: functional, organism-based; settings: dose 10.0 µg/ml, time 7.0 day
Outline: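 Nutrient-starved, nonreplicating H37Rv culture exposed to compound at 10 µg/ml alongside added L-cysteine (series 0.0, 0.05, 0.2, 0.5 mM) and an untreated control. Viable bacteria counted by most probable number (MPN) assay. Run in triplicate.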

[8] = Binding affinity to Mycobacterium tuberculosis CysK2 by PLP fluorescence-based screening assay
[9] = system: Mycobacterium tuberculosis; test: Selectivity index, ratio of Kd for binding affinity to Mycobacterium tuberculosis CysK1 to Kd for binding affinity to Mycobacterium tuberculosis CysM expressed in Escherichia coli strain BL21 (DE3)
[10] = target: T1, Cystathionine beta-synthase (Homo sapiens) (UniProt P35520); test: Binding affinity to human CBS by PLP fluorescence-based screening assay
T1 sequence (whole entry): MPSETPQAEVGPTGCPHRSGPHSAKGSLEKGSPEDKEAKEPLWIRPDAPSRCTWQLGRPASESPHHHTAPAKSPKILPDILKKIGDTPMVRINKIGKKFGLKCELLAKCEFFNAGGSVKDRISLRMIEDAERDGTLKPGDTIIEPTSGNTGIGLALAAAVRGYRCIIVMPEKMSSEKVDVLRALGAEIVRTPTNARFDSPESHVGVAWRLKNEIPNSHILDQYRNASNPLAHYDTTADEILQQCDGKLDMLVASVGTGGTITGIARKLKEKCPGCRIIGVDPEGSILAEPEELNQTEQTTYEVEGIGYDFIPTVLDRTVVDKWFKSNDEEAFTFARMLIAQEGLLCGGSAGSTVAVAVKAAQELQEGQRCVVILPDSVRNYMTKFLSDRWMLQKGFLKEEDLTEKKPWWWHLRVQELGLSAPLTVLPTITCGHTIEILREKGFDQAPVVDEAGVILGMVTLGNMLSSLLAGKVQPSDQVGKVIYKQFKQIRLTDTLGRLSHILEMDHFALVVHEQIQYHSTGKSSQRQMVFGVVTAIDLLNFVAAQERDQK

[11] = system: Mycobacterium tuberculosis; test: Selectivity index, ratio of Kd for binding affinity to Mycobacterium tuberculosis CysK2 to Kd for binding affinity to Mycobacterium tuberculosis CysM expressed in Escherichia coli strain BL21 (DE3)
[12] = Binding affinity to Mycobacterium tuberculosis CysK1 by PLP fluorescence-based screening assay

SMILES	Activity [2]	K [4]	MIC [5]	Kd ([6]; read-out: Kd)	also measured
O=C(Nc1ccc(Cl)cc1)Nc1cccc(C(=O)O)c1	0.6%	0.24 min⁻¹	21.5 µM	–	Activity [1]: inactive; Activity (HepG2): Non-Toxic; Activity (SH-SY5Y): Non-Toxic; Activity (J774.A1): Non-Toxic; Kd [3]: 3.4 µM; Activity (THP-1): Non-Toxic
O=C(Nc1ccc(Cl)c(Cl)c1)Nc1ccc(O)c(C(=O)O)c1	–	> 20 min⁻¹	–	–	Kd [6]: Not Active
NNC(=O)c1ccncc1 [ISONIAZID]	–	–	0.4 µM	–	log(activity) [1]: 1
O=C(Nc1ccc(Cl)c(Cl)c1)Nc1ccc(C(=O)O)cc1O	–	> 20 min⁻¹	–	–	Kd [6]: Not Active
O=C(Nc1cccc(-c2ccccc2)c1)Nc1ccc(C(=O)O)c(O)c1	1.2%	0.48 min⁻¹	2.2 µM	4.5 µM	log(activity) [1]: 3; Activity [7]: inactive
O=C(Nc1ccc([N+](=O)[O-])cc1)Nc1cccc(C(=O)O)c1	5.7%	2.22 min⁻¹	20.7 µM	10.5 µM	Activity [1]: inactive
Cc1ccc(NC(=O)Nc2cccc(C(=O)O)c2)cc1	4.9%	1.92 min⁻¹	23.1 µM	8 µM	–
O=C(Nc1cccc(-c2ccccc2)c1)Nc1ccc(O)c(C(=O)O)c1	0.6%	0.23 min⁻¹	–	–	Activity (HepG2): Non-Toxic; Activity (SH-SY5Y): Non-Toxic; Activity (J774.A1): Non-Toxic; Kd [3]: 2.2 µM; Activity (THP-1): Non-Toxic
O=C(Nc1cccc(C(=O)O)c1)Nc1cccc(-c2ccccc2)c1	0.6%	0.24 min⁻¹	18.8 µM	1.7 µM	Activity (HepG2): Non-Toxic; Kd [8]: 22.6 µM; Activity (SH-SY5Y): Non-Toxic; Activity (J774.A1): Non-Toxic; Ratio [9]: > 80; Activity [10]: inactive; Ratio [11]: 15; Activity (THP-1): Non-Toxic; Kd [12]: 96.8 µM
O=C(Nc1ccc(C(=O)O)c(O)c1)Nc1ccc(Cl)c(Cl)c1	–	> 20 min⁻¹	–	–	Kd [6]: Not Active
O=C(NCc1ccc(Cl)c(Cl)c1)Nc1cccc(C(=O)O)c1	–	> 20 min⁻¹	–	> 300 µM	–
